In the library only some 1.4% were active in any assay of this set; here they are far more common.
GSK3 alpha inh – inhibitors of human GSK-3 alpha kinase | AID 2650 | 320,000 tested, 0.1% active | ADP-Glo luminescence, 60 min | P49840 | inhibition, % at 10 µM;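 active means more than half of replicates show inhibition above 20%; inconclusive means some but at most half of replicates above 20% inhibition; inactive means no replicate shows inhibition above 20%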;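 further: GST-tagged GSK-3 alpha with peptide substrate and 25 µM ATP; 0% = DMSO neutral wells and 100% = GW8510 positive control wells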
Target sequence (P49840 whole entry, looked up): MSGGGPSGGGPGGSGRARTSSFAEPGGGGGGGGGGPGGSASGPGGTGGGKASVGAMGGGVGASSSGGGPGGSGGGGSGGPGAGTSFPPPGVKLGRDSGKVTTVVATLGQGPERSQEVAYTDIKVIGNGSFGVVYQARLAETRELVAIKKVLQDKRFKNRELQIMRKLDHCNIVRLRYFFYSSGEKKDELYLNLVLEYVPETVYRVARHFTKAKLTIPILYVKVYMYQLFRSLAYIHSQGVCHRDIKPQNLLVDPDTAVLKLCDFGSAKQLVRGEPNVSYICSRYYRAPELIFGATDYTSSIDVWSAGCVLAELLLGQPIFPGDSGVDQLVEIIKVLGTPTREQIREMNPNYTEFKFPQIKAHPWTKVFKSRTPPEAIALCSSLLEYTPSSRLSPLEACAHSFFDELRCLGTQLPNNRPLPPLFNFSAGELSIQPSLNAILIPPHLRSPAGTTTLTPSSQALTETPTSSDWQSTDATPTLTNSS
INS-1E GSIS act – GLuc luminescence reporter in INS-1E cells, primary screen for activators of glucose-dependent secretion of insulin | INS-1E GLuc reporter insulin secretion, 2-3 h | activation, % at 16.6 µM | 370,000 tested, 0.61% active | AID 743287;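 active means lowest replicate activation of at least 40%, so every replicate reaches that level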;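 further: 0% = median of neutral control wells and 100% = median of IBMX positive control wells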
GSK3beta inhib – blocks human GSK3beta kinase activity; P49841; GST-GSK3beta kinase, ADP-Glo luminescence, 60 min; hits give low values; activity score (negative = inhibition), % at 10 µM; 300,000 tested, 0.038% active; AID 2097;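 active means more than half of replicate wells score below -50%, meaning over 50% inhibition versus plate controls; inconclusive means some replicates but at most half score below -50%; inactive means no replicate scores below -50%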;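 further: 0% = median DMSO wells and -100% = median GW8510 positive control wells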
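Assay system: GST-fused GSK3beta enzyme, cell-free / Medium: Tris pH 7.5 buffer with MgCl2, DTT, BSA, heparin / Also added: peptide substrate plus 25 µM ATP (final) / Compound: 10 µM single point / Timing: kinase reaction with compound 60 min at room temperature / Detection: ADP-Glo luminescence / Benchmarks: DMSO neutral wells and GW8510 at 20 µM as positive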
HIV Env fusion – blocks HIV Env-driven cell-cell fusion | HeLa-JRFL Env/CEM21 cell fusion, luciferase | inhibition, % at 12.3 µM | 360,000 tested, 1.1% active | AID 651610;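 active means mean replicate inhibition score of at least 50 and every replicate individually at or above 50; inconclusive means only one of the two criteria met; inactive means mean below 50 and not all replicates reaching 50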;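 further: 0% = plate neutral controls and 100% = maraviroc near 300 nM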
CDK5 p35 inh – blocks human CDK5/p35 kinase activity; AID 488839; Q00535+Q15078; Recombinant CDK5/p35, ADP-Glo luminescence, 60 min; inhibition, % at 10 µM; 330,000 tested, 0.01% active;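 active means highest replicate inhibition of at least 50% and at least 75% of replicates reaching 50%; inconclusive means only one of the two criteria met; inactive means both criteria failed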;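 further: plate controls were DMSO neutral control for no effect and GW8510 at 10 µM for full effect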
STK33 inh – inhibitors of human STK33 kinase; purified STK33, MBP phosphorylation, ADP-Glo luminescence; inhibition, % at 10 µM; 320,000 tested, 0.073% active;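 active means inhibition at or above 25%, using the most active replicate where run in duplicate; inactive means inhibition below 25%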
* marks the source's active call; other numbers are inactive results; ? = inconclusive; nt = not tested or not shown; [ ] = another dose, or the depositor's remark.

SMILES	GSK3 alpha inh	INS-1E GSIS act	GSK3beta inhib	HIV Env fusion	CDK5 p35 inh	STK33 inh
C[C@@H]1CN([C@@H](C)CO)C(=O)c2cc(NS(=O)(=O)c3ccccc3)ccc2O[C@H]1CN(C)C(=O)Nc1ccc2c(c1)OCO2	nt	18	nt	-10[16.7 µM]	nt	nt
C=CCOC(=O)[C@@]12O[C@]3(COC[C@H](c4ccccc4)N3C1=O)[C@@H]1C(=O)N(c3ccccc3)C(=O)[C@@H]12	nt	nt	nt	21[16.7 µM]	nt	nt
COc1ccc(CC(N)c2csc(Nc3nncc4ccccc34)n2)cc1 (configuration not stated)	nt	41	nt	58*	nt	nt
COc1ccc(NC(=O)Nc2ccc3c(c2)C(=O)N([C@H](C)CO)C[C@@H](C)[C@H](CN(C)S(C)(=O)=O)OCCCC[C@@H](C)O3)cc1	nt	-8	nt	-3[16.7 µM]	nt	nt
CN(C)C(=O)C[C@H]1C[C@@H]2c3cc(NC(=O)NC4CCCCC4)ccc3O[C@@H]2[C@H](CO)O1	nt	1	nt	75*[16.7 µM]	nt	nt
CO[C@@H]1CN(C)C(=O)c2ccc(NS(=O)(=O)c3cccc(F)c3)cc2OC[C@@H](C)N(C(=O)Cc2cccnc2)C[C@H]1C	nt	5	nt	nt	nt	nt
O=C(CSc1n[nH]c(=O)n1C1CC1)Nc1cc(Cl)ccc1Oc1ccccc1	1	-23	-1	128*	1	-2
C[C@@H]1CCCCO[C@@H](CN(C)Cc2ccc(C(=O)O)cc2)[C@H](C)CN([C@@H](C)CO)C(=O)c2cc(NC(=O)Nc3ccc4c(c3)OCO4)ccc2O1	nt	8	nt	21[16.7 µM]	nt	nt
Cc1ccc(S(=O)(=O)N(CC(=O)NCCC2=CCCCC2)Cc2ccccc2F)cc1	-3	nt	-1	nt	0	-3
COCC(=O)Nc1ccc2c(c1)[C@@H]1C[C@H](CC(=O)NCc3ccccn3)O[C@@H](CO)[C@@H]1O2	nt	1	nt	-21[16.7 µM]	nt	nt
O=c1[nH]nc(-c2ccc(F)cc2)cc1Cc1cccs1	0	46*	0	5	-1	2
COC(=O)CSc1ncnc2scc(-c3ccccc3)c12	-2	60*	1	-3	-1	0
CCOC(=O)c1c(NC(=O)CSc2nnc(CNc3ccc(F)cc3)o2)sc(C)c1C	1	nt	0	?	nt	-1
COc1ccc(-c2nc(CCl)cs2)cc1	-1	nt	0	-24	-3	nt
COc1ccc(NC(=O)N(C)C[C@@H]2OCCCC[C@@H](C)Oc3ccc(NC(=O)Nc4c(C)noc4C)cc3C(=O)N([C@H](C)CO)C[C@H]2C)cc1	nt	-14	nt	-16[16.7 µM]	nt	nt
C[C@H]1CCCCO[C@H](CN(C)S(C)(=O)=O)[C@@H](C)CN([C@@H](C)CO)C(=O)c2cc(NS(=O)(=O)c3cn(C)cn3)ccc2O1	nt	1	nt	-3[16.7 µM]	nt	nt
Cc1cc(C)n2nc(NCc3cccc(Br)c3)nc2n1	-1	nt	4	106*	-1	-3
O=[N+]([O-])c1cc(/C=N/O)ccc1N1CCCC1	nt	13	-52*	14	-4	13
O=c1cnnc(N/N=C/c2ccc3c(c2)OCO3)[nH]1	-1	37	-4	55*	1	-1
CC(C)c1cn(CC[C@H]2CC[C@@H](NC(=O)C3CCCC3)[C@@H](CO)O2)nn1	nt	18	nt	6[16.7 µM]	nt	nt
CC[C@]1(C(=O)OC)[C@H]2C(=O)N(Cc3ccccc3)C(=O)[C@H]2[C@H]2CN=C(SCc3ccc(C(=O)OC)cc3)N21	nt	-15	nt	32	1	nt
C[C@H]1CCCCO[C@@H](CN(C)S(=O)(=O)c2cccs2)[C@@H](C)CN([C@@H](C)CO)C(=O)c2cc(NS(=O)(=O)c3ccccc3)ccc2O1	nt	-39	nt	63*[16.7 µM]	nt	nt
CC[C@]12C(=O)N(C)C[C@H]([C@@H]3C(=O)N(Cc4ccccc4)C(=O)[C@@H]31)N2C(=O)c1ccc(C(C)(C)C)cc1	nt	-12	nt	58*	0	nt
O=C(CSc1nc2ccccc2n1S(=O)(=O)c1cccc([N+](=O)[O-])c1)NCCc1ccccc1	-2	9	1	73*	0	1
Cc1ccc(F)cc1-c1nc(NC(C)C)nc2cc(-c3ccccc3)sc12	nt	66*	nt	13	nt	nt
SMILES	GSK3 alpha inh	INS-1E GSIS act	GSK3beta inhib	HIV Env fusion	CDK5 p35 inh	STK33 inh
COc1ccccc1-c1ccc2c(c1)C(C)(Cc1ccc(Cl)c(Cl)c1)C(=O)N2 (configuration not stated)	nt	25	nt	100*	nt	nt
C[C@H]1CCCCO[C@H](CN(C)C)[C@@H](C)CN([C@@H](C)CO)C(=O)c2cc(NS(=O)(=O)c3ccc(F)cc3)ccc2O1	nt	1	nt	6[16.7 µM]	nt	nt
CC(C)(C)S(=O)N1Cc2cc(C(=O)O)nc(-c3cccc(C#CCC4CCCC4)c3)c2[C@H]1CCO (some centres not stated)	nt	4	nt	nt	nt	nt
N#Cc1ccc(C(C(=O)NC2CCCCC2)n2c(=O)c(-c3ccco3)nc3ccccc32)cc1 (configuration not stated)	nt	-1	nt	17	nt	nt
COc1ccc2c3c(n(C)c2c1)[C@H](CO)N(C(=O)CC1CC1)CC31CN(C(=O)C2CC2)C1	nt	-11	nt	nt	nt	nt
COc1cc(O)c(C(CCN2CCCCC2)c2ccc(N(C)C)cc2)c(OC)c1 (configuration not stated)	0	11	-3	57*	1	-4
CCCNC(=O)N(C)C[C@H]1Oc2cc(-c3cncnc3)ccc2S(=O)(=O)N([C@@H](C)CO)C[C@H]1C	nt	5	nt	nt	nt	nt
O=C1CC(C(=O)N(CC2CCCO2)C(C(=O)NC2CCCCC2)c2ccncc2)CS1 (configuration not stated)	-1	12	2	78*	0	0
CC(C)NC(=O)N1CC2(C1)[C@H](c1ccccc1)[C@@H](CO)N2C(=O)C1CCCCC1	nt	8	nt	nt	nt	nt
O=c1c2ccccc2sn1-c1cccc(Cl)c1	nt	-18	nt	-3	nt	nt
Cc1c(NC(=S)N/C(=N/S(=O)(=O)c2ccc(Cl)cc2)c2ccccc2)c(=O)n(-c2ccccc2)n1C	-2	nt	0	-16	0	1
COc1ccc(-c2cccc(C(=O)Nc3ccc(C)cc3)c2)cc1	-2	99*	1	-4	1	-1
Cc1noc(C)c1S(=O)(=O)N(C)C[C@H]1OCCCC[C@@H](C)Oc2ccc(NC(=O)Nc3ccc(C(F)(F)F)cc3)cc2C(=O)N([C@@H](C)CO)C[C@@H]1C	nt	1	nt	67*[16.7 µM]	nt	nt
COc1ccc([C@@H]2[C@@H]3C(=O)N(C(C)(C)C)C(=O)[C@@H]3[C@]3(CC(C)C)C(=O)N(c4ccc(C(F)(F)F)cc4)C(=O)N23)cc1	-1	3	-1	109*	-1	-3
CN(C)c1ccc(NC(=S)Nc2ccc3c(c2)c(=O)n(C)n3-c2ccc(C(C)(C)C)cc2)cc1	nt	17	nt	58*	nt	nt
CC(C)C#Cc1cnc2c(c1)C(=O)N([C@H](C)CO)C[C@@H](C)[C@@H](CN(C)C(=O)c1cccnc1)O2	nt	17	nt	nt	nt	nt
CCOc1ccc(CN(C)C(=O)CCc2ccc(S(=O)(=O)N3CCCCCC3)cc2)cc1	nt	-46	nt	65*	0	nt
C[C@@H]1CN([C@H](C)CO)C(=O)c2cccc(NS(=O)(=O)c3ccccc3)c2O[C@@H]1CN(C)Cc1ccc(Cl)c(Cl)c1	nt	-9	nt	81*[16.7 µM]	nt	nt
CN1C(=O)c2cc(NS(=O)(=O)c3ccccc3F)ccc2OC[C@@H]2O[C@H](CC(=O)NC3Cc4ccccc4C3)CC[C@@H]21	nt	-3	nt	63*[16.7 µM]	nt	nt
COc1ccccc1CNC(=O)COc1cccc(-n2cnnn2)c1	-5	5	2	nt	-3	0
N#Cc1ccc(COC(=O)c2cccnc2Cl)cc1	-2	4	1	-36	3	-1
CCCn1c(CN(C)Cc2ccccc2)nc2c1c(=O)n(C)c(=O)n2C	-1	-18	0	45	-1	nt
O=C(Cc1ccc(Nc2nc3ccc(Br)cc3[nH]2)cc1)NCCc1cccs1	0	12	-2	61*	2	-1
Cc1ccc(S(=O)(=O)N(C)C[C@@H]2Oc3ncc(Br)cc3C(=O)N([C@@H](C)CO)C[C@@H]2C)cc1	nt	-4	nt	58*[16.7 µM]	nt	nt

Compound activity as filed in PubChem.
